Measurements taken from ChEMBL document CHEMBL5356993, “Novel pyrazolo[3,4-d]pyrimidine derivatives: design, synthesis, anticancer evaluation, VEGFR-2 inhibition, and antiangiogenic activity” (RSC Med Chem, 2023).

Columns and labels:
Type in all cases: functional
Details in all cases: read-out: GI
HOP-92 = assay: Antiproliferative activity against human HOP-92 cells assessed as cell growth inhibition at 10 uM incubated for 48 hrs by SRB assay relative to control
Outline: (§1)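 Cells plated in 96-well plates at […] cells/well and preincubated 24 h at 37 °C, 5% CO2. Time-zero plates were TCA-fixed. Compound was diluted in medium with 50 µg/mL gentamicin and cells exposed for 48 h. Adherent cells fixed with 10% final TCA; suspension cells with 16% final TCA. Plates stained with 0.4% SRB in 1% acetic acid, dye solubilized in 10 mM Trizma, absorbance read at 515 nm. Percent growth calculated against time-zero and control.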

OVCAR-3 = assay: Antiproliferative activity against human OVCAR-3 cells assessed as cell growth inhibition at 10 uM incubated for 48 hrs by SRB assay relative to control; outline: as §1
OVCAR-5 = assay: Antiproliferative activity against human OVCAR-5 cells assessed as cell growth inhibition at 10 uM incubated for 48 hrs by SRB assay relative to control; outline: as §1
MCF7 = assay: Antiproliferative activity against human MCF7 cells assessed as cell growth inhibition at 10 uM incubated for 48 hrs by SRB assay relative to control
RXF 393 = assay: Antiproliferative activity against human RXF 393 cells assessed as cell growth inhibition at 10 uM incubated for 48 hrs by SRB assay relative to control; outline: as §1
NCI-H322M = assay: Antiproliferative activity against human NCI-H322M cells assessed as cell growth inhibition at 10 uM incubated for 48 hrs by SRB assay relative to control
NCI/ADR-RES = assay: Antiproliferative activity against human NCI-ADR-RES cells assessed as cell growth inhibition at 10 uM incubated for 48 hrs by SRB assay relative to control
SK-OV-3 = assay: Antiproliferative activity against human SK-OV-3 cells assessed as cell growth inhibition at 10 uM incubated for 48 hrs by SRB assay relative to control; outline: as §1
BT-549 = assay: Antiproliferative activity against human BT-549 cells assessed as cell growth inhibition at 10 uM incubated for 48 hrs by SRB assay relative to control
SK-MEL-28 = assay: Antiproliferative activity against human SK-MEL-28 cells assessed as cell growth inhibition at 10 uM incubated for 48 hrs by SRB assay relative to control; outline: as §1
PC-3 = assay: Antiproliferative activity against human PC-3 cells assessed as cell growth inhibition at 10 uM incubated for 48 hrs by SRB assay relative to control
A549 = assay: Antiproliferative activity against human A549 cells assessed as cell growth inhibition at 10 uM incubated for 48 hrs by SRB assay relative to control
UACC-257 = assay: Antiproliferative activity against human UACC-257 cells assessed as cell growth inhibition at 10 uM incubated for 48 hrs by SRB assay relative to control
Outline: (§2)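 Cells pre-incubated 24 h at 37°C, 5% CO2, then exposed to compound (DMSO stock diluted in medium with 50 µg/mL gentamicin) for 48 h. Adherent cells fixed with cold TCA (final 10%, 60 min, 4°C); suspension cells fixed with 16% TCA final. Stained with 0.4% SRB in 1% acetic acid for 10 min, dye solubilized in 10 mM Trizma base, absorbance read at 515 nm. Growth calculated against time-zero and untreated control plates.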

SN12C = assay: Antiproliferative activity against human SN12C cells assessed as cell growth inhibition at 10 uM incubated for 48 hrs by SRB assay relative to control
SK-MEL-2 = assay: Antiproliferative activity against human SK-MEL-2 cells assessed as cell growth inhibition at 10 uM incubated for 48 hrs by SRB assay relative to control; outline: as §1
SF-268 = assay: Antiproliferative activity against human SF-268 cells assessed as cell growth inhibition at 10 uM incubated for 48 hrs by SRB assay relative to control
CAKI-1 = assay: Antiproliferative activity against human CAKI-1 cells assessed as cell growth inhibition at 10 uM incubated for 48 hrs by SRB assay relative to control
MOLT-4 = assay: Antiproliferative activity against human MOLT-4 cells assessed as cell growth inhibition at 10 uM incubated for 48 hrs by SRB assay relative to control
KM12 = assay: Antiproliferative activity against human KM12 cells assessed as cell growth inhibition at 10 uM incubated for 48 hrs by SRB assay relative to control; outline: as §1
SF-295 = assay: Antiproliferative activity against human SF-295 cells assessed as cell growth inhibition at 10 uM incubated for 48 hrs by SRB assay relative to control; outline: as §1
DU-145 = assay: Antiproliferative activity against human DU-145 cells assessed as cell growth inhibition at 10 uM incubated for 48 hrs by SRB assay relative to control
Hs-578T = assay: Antiproliferative activity against human Hs-578T cells assessed as cell growth inhibition at 10 uM incubated for 48 hrs by SRB assay relative to control; outline: as §1
NCI-H226 = assay: Antiproliferative activity against human NCI-H226 cells assessed as cell growth inhibition at 10 uM incubated for 48 hrs by SRB assay relative to control; outline: as §1
ACHN = assay: Antiproliferative activity against human ACHN cells assessed as cell growth inhibition at 10 uM incubated for 48 hrs by SRB assay relative to control
U-251 = assay: Antiproliferative activity against human U-251 cells assessed as cell growth inhibition at 10 uM incubated for 48 hrs by SRB assay relative to control; outline: as §2
MDA-MB-468 = assay: Antiproliferative activity against human MDA-MB-468 cells assessed as cell growth inhibition at 10 uM incubated for 48 hrs by SRB assay relative to control
SNB-75 = assay: Antiproliferative activity against human SNB-75 cells assessed as cell growth inhibition at 10 uM incubated for 48 hrs by SRB assay relative to control; outline: as §2
HT-29 = assay: Antiproliferative activity against human HT-29 cells assessed as cell growth inhibition at 10 uM incubated for 48 hrs by SRB assay relative to control; outline: as §1
RPMI-8226 = assay: Antiproliferative activity against human RPMI-8226 cells assessed as cell growth inhibition at 10 uM incubated for 48 hrs by SRB assay relative to control
Malme-3M = assay: Antiproliferative activity against human Malme-3M cells assessed as cell growth inhibition at 10 uM incubated for 48 hrs by SRB assay relative to control
OVCAR-8 = assay: Antiproliferative activity against human OVCAR-8 cells assessed as cell growth inhibition at 10 uM incubated for 48 hrs by SRB assay relative to control
SNB-19 = assay: Antiproliferative activity against human SNB-19 cells assessed as cell growth inhibition at 10 uM incubated for 48 hrs by SRB assay relative to control; outline: as §2
COLO 205 = assay: Antiproliferative activity against human COLO 205 cells assessed as cell growth inhibition at 10 uM incubated for 48 hrs by SRB assay relative to control
IGROV-1 = assay: Antiproliferative activity against human IGROV-1 cells assessed as cell growth inhibition at 10 uM incubated for 48 hrs by SRB assay relative to control

| Structure (SMILES) | inhibition of growth at 10 µM (HOP-92) | inhibition of growth at 10 µM (OVCAR-3) | inhibition of growth at 10 µM (OVCAR-5) | inhibition of growth at 10 µM (MCF7) | inhibition of growth at 10 µM (RXF 393) | inhibition of growth at 10 µM (NCI-H322M) | inhibition of growth at 10 µM (NCI/ADR-RES) | inhibition of growth at 10 µM (SK-OV-3) | inhibition of growth at 10 µM (BT-549) | inhibition of growth at 10 µM (SK-MEL-28) | inhibition of growth at 10 µM (PC-3) | inhibition of growth at 10 µM (A549) | inhibition of growth at 10 µM (UACC-257) | inhibition of growth at 10 µM (SN12C) | inhibition of growth at 10 µM (SK-MEL-2) | inhibition of growth at 10 µM (SF-268) | inhibition of growth at 10 µM (CAKI-1) | inhibition of growth at 10 µM (MOLT-4) | inhibition of growth at 10 µM (KM12) | inhibition of growth at 10 µM (SF-295) | further results |
| --- | --- | --- | --- | --- | --- | --- | --- | --- | --- | --- | --- | --- | --- | --- | --- | --- | --- | --- | --- | --- | --- |
| Cc1ccc(C(=O)Nc2ccc(-n3c(C)nc4c(cnn4-c4ccccc4)c3=O)cc2)cc1 | < 15% | < 15% | < 15% | 52.2% | < 15% | < 15% | 47.3% | < 15% | 40.8% | 19.3% | 28.4% | 34.2% | 58% | 26.7% | 21.7% | < 15% | 27.6% | 65.7% | 22.5% | 49.4% | inhibition of growth at 10 µM (DU-145): 15.1%; inhibition of growth at 10 µM (Hs-578T): 15.2%; inhibition of growth at 10 µM (NCI-H226): 45.2%; inhibition of growth at 10 µM (ACHN): 38.2%; inhibition of growth at 10 µM (U-251): < 15%; inhibition of growth at 10 µM (MDA-MB-468): 78.9%; inhibition of growth at 10 µM (SNB-75): 17.2%; inhibition of growth at 10 µM (HT-29): 28.8%; inhibition of growth at 10 µM (RPMI-8226): 41.6%; inhibition of growth at 10 µM (Malme-3M): 32.3%; inhibition of growth at 10 µM (OVCAR-8): 23.2%; inhibition of growth at 10 µM (SNB-19): 17.9%; inhibition of growth at 10 µM (COLO 205): 22.6%; inhibition of growth at 10 µM (IGROV-1): 28.4% |
| COc1ccc(/C=C/C(=O)c2ccc(-n3c(C)nc4c(cnn4-c4ccccc4)c3=O)cc2)cc1 | < 15% | 39% | < 15% | 91.7% | 15.6% | < 15% | 37.6% | < 15% | 55% | < 15% | 34.9% | < 15% | 25.4% | 18.4% | 29.4% | < 15% | 25% | 55.3% | 68.4% | 34.5% | inhibition of growth at 10 µM (DU-145): 16.8%; inhibition of growth at 10 µM (Hs-578T): < 15%; inhibition of growth at 10 µM (NCI-H226): 29.4%; inhibition of growth at 10 µM (ACHN): 29%; inhibition of growth at 10 µM (U-251): 25.9%; inhibition of growth at 10 µM (MDA-MB-468): 88.7%; inhibition of growth at 10 µM (SNB-75): < 15%; inhibition of growth at 10 µM (HT-29): 28.5%; inhibition of growth at 10 µM (RPMI-8226): > 100%; inhibition of growth at 10 µM (Malme-3M): 39.5%; inhibition of growth at 10 µM (OVCAR-8): 16.6%; inhibition of growth at 10 µM (SNB-19): 18.2%; inhibition of growth at 10 µM (COLO 205): < 15%; inhibition of growth at 10 µM (IGROV-1): < 15% |
